In publication PMC10848874 (Bioorganic & medicinal chemistry, 2023):
“Also recorded” adds a separate entry of the source.

Legend:
PANC-1 cells = assay: Wound healing; assay type: cell-based, human; conditions: for Scratch gap closure: PANC-1 cells, 37 °C, 5% CO2; for PANC-1 cell migration in wound healing assay (in words): 0.5 and 1 μM
In short: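 PANC-1 cells in DMEM with 10% heat-inactivated FBS and 30 μg/mL gentamicin were seeded at about 1 × 10⁵ cells per well in 6-well plates and grown to 70–80% confluency. Each well was scratched with a sterile pipette tip, then medium and detached cells were removed. Duplicate wells received 0.5 or 1 μM test compound or control (final DMSO ≤0.2%). Closure was imaged by automated microscopy (4X) for 48 h.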

[1] = test system: purified bovine brain tubulin; assay: Inhibition of tubulin polymerization; assay type: biochemical; conditions: oxetane analogues compared with their ketone counterparts
In short: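 Bovine brain tubulin at 1 mg/mL (10 μM) in 0.8 M monosodium glutamate (pH 6.6) with 4% (v/v) DMSO and varied test compound concentrations, preincubated 15 min at 30 °C without GTP. The mix was chilled to 0 °C, then GTP added (0.1 mM final), and warmed to 30 °C over about 30 s.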

Compound	Scratch gap closure (PANC-1 cells; 0.5 μM compound)	Scratch gap closure (PANC-1 cells; 1 μM compound)	PANC-1 cell migration in wound healing assay (in words) (PANC-1 cells)	Inhibition of tubulin polymerization (in words) [1]
COc1cc(C2(c3c(-c4ccccc4)[nH]c4cc(Br)ccc34)COC2)cc(OC)c1OC [Compound 5c, 6-Bromo-2-phenyl-3-(3-(3,4,5-trimethoxyphenyl)oxetan-3-yl)-1H-indole]	gap is not completely closed after 40 h	gap remains open after 40 h	inhibited PANC-1 cell migration	at most weakly active as inhibitors of tubulin polymerization; also recorded: no significant tubulin assembly inhibition activity
COc1cc(C2(c3c(-c4ccccc4)[nH]c4c(OC)cccc34)COC2)cc(OC)c1OC [Compound 5h, 7-Methoxy-2-phenyl-3-(3-(3,4,5-trimethoxyphenyl)oxetan-3-yl)-1H-indole]	gap is not closed after 48 h	gap remains open after 48 h	inhibited PANC-1 cell migration	at most weakly active as inhibitors of tubulin polymerization; also recorded: no significant tubulin assembly inhibition activity
COc1cc(C2(c3c(-c4ccccc4)[nH]c4cc(Cl)ccc34)COC2)cc(OC)c1OC [Compound 5k, 6-Chloro-2-phenyl-3-(3-(3,4,5-trimethoxyphenyl)oxetan-3-yl)-1H-indole]	–	–	–	at most weakly active as inhibitors of tubulin polymerization; also recorded: no significant tubulin assembly inhibition activity
COc1ccc2[nH]c(-c3ccccc3)c(C3(c4cc(OC)c(OC)c(OC)c4)COC3)c2c1 [Compound 5l, 5-Methoxy-2-phenyl-3-(3-(3,4,5-trimethoxyphenyl)oxetan-3-yl)-1H-indole]	–	–	–	at most weakly active as inhibitors of tubulin polymerization; also recorded: no significant tubulin assembly inhibition activity
COc1ccc2c(C3(c4cc(OC)c(OC)c(OC)c4)COC3)c(-c3ccc(OC)c(O)c3)[nH]c2c1 [Compound 5m, 2-Methoxy-5-(6-methoxy-3-(3-(3,4,5-trimethoxyphenyl)oxetan-3-yl)-1H-indol-2-yl)phenol]	–	–	–	at most weakly active as inhibitors of tubulin polymerization; also recorded: no significant tubulin assembly inhibition activity
